# A selection: hits, their analogues and other compounds. The true share with any hit is near 3.7%.
# Yeast lifespan up: compounds extending yeast replicative lifespan, primary screen, S. cerevisiae, OD615. AID 775, 2007. actives 0.68% (n = 130,000). inhibition of the nicotinamide effect, % at 10 µM. S. cerevisiae growth with nicotinamide; deaD strain in restrictive glucose medium;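 active means inhibition above a set limit, placed 3 SD over the median of all compounds, cut at about 26% in these data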;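 further: 0% = nicotinamide-treated wells and 100% = cells grown without nicotinamide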
#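 Assay system: engineered S. cerevisiae DeaD replicative-lifespan strain, galactose-grown log-phase cells; medium: restrictive CSMM-D dextrose medium; also added: nicotinamide, 1.5 mM, co-present with compound; schedule: 48 h compound exposure at 30 °C, humidified; detection: absorbance at 615 nm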
# Yeast growth inh: growth inhibitors of yeast BB579 in restrictive medium, primary screen, yeast lifespan-shortening project, S. cerevisiae; inhibition, % at 10 µM; AID 804, 2007; OD615, 48 h; actives 0.51% (n = 140,000);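 active means inhibition above a set limit, 3 SD over the mean compound inhibition, cut at about 44% in these data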
#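 System: DeaD yeast strain BB579; buffer or medium: CSMM-D dextrose restrictive medium; technique: OD at 615 nm; schedule: 4 h cell preincubation, 48 h compound exposure, 30 °C humidified; doses: single 10 µM dose; controls: amphotericin B 10 µg/mL, positive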
# Efa HMGR inh: inhibitors of E. faecalis class II HMGR, primary screen, biochemical, Enterococcus faecalis. purified E. faecalis HMGR, NADPH absorbance 340 nm kinetic. inhibition, % at 10 µM. actives 0.41% (n = 190,000). AID 1066, 2008;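 active means inhibition above a set limit, the median over all tested compounds plus 3 SD, cut at about 9.5% in these data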;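 further: enzyme runs in reverse so mevalonate oxidation gives rising NADPH absorbance; 0% = complete reaction with DMSO and 100% = background rate lacking mevalonate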
# Insulin prom inh: inhibitors of insulin promoter-driven GFP, primary screen, imaging, TRM-6 cells, eGFP reporter, cell count; reporter expression induced with tamoxifen; inhibition, % at 2 µM; actives 0.9% (n = 130,000); AID 1273, 2008;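 active means inhibition above the mean plus 3 SD, with well images judged a real hit on visual review, cut at about 60% in these data, passing the limit was not always enough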
# RAM inhibit: inhibitors of the yeast RAM network, primary screen, dse1pr::URA3 reporter, 5-FOA selection. S. cerevisiae dse1pr::URA3 reporter, 5-FOA growth OD615, 2 d; analog-sensitive cbk1-as2 kinase mutant strain. actives 1.8% (n = 190,000). inhibition, % at 50 µM;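 active means inhibition above a set limit, 3 SD over mean compound inhibition, cut at about 8.4% in these data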;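 further: 0% = DMSO-only wells with no growth and 100% = 10 µM 1-NA-PP1 full growth; inhibition rescues growth on 5-FOA so higher OD means more RAM inhibition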
# Active calls of the source: *; i = inactive; nt = no result given.
SMILES,Yeast lifespan up,Yeast growth inh,Efa HMGR inh,Insulin prom inh,RAM inhibit
CN1COc2ccc3ccccc3c2C1,nt,nt,-3,38,0
CC(Oc1ccc(Cl)cc1Cl)c1ccn[nH]1 (stereo not given),nt,nt,-10,-306,-1
Cc1cc(C)n(-c2cccc(F)n2)n1,nt,nt,1,13,0
CCn1c(COc2cccc(C)c2C)nnc1SCC(=O)N1CCN(c2ccc(OC)cc2)CC1,-2,-71,-4,-18,8.8*
CCC(C)(C)n1nnnc1C(c1cc2cccc(C)c2[nH]c1=O)N1CCCC1 (stereo not given),36*,-37,-3,25,-1
COc1cc(/C=C2/SC(=O)N(Cc3ccccc3Cl)C2=O)ccc1OCc1ccncc1,-22,-43,-5,17,8
CC(C)(CO)NC(=O)CC1C(=O)NCCN1CC(c1ccccc1)c1ccccc1 (stereo not given),nt,nt,10*,nt,0
Cc1nnc(SCc2ccccc2)n1CC1CCCO1 (stereo not given),-6,2,-4,29,-1
O=C(NN1C(=O)c2ccccc2C1=O)c1ccncc1,nt,nt,-3,nt,1
O=c1[nH]c2ccc(Cl)cc2c(O)c1Cc1ccccc1,nt,nt,-6,73*,4
CC1=C(C(=O)OCc2ccccc2)C(c2ccc(-c3ccccc3)cc2)NC(=O)N1CCCCCC(=O)O (stereo not given),20,-40,-7,41,11*
Cc1nc(SCc2ccc([N+](=O)[O-])cc2)nc2ccccc12,-13,2,-10,-4,9.5*
CC1Cn2c(nnc2-c2cccc(Cl)c2)S1 (stereo not given),-3,-24,-2,nt,1
CCOC(=O)C1=C(C)N(CCCC(=O)O)C(=O)NC1c1ccc(OC)cc1 (stereo not given),0,-4,-8,25,-2
CCOC(=O)c1sc(NC(=O)c2ccc(S(=O)(=O)N(C)C)cc2)nc1C,-15,-44,0,i,10*
CC1=NN(C(=O)COc2ccccc2C)C(O)(c2ccc(Cl)cc2)C1 (stereo not given),-6,1,-5,nt,-1
COc1ccc(/C=C/C2=NN(C)C(=O)CC2)cc1,nt,nt,0,85*,-1
CCN1C/C(=C\c2cccc([N+](=O)[O-])c2)C(=O)/C(=C/c2cccc([N+](=O)[O-])c2)C1,23,-41,-4,100*,3
O=C(NCC1CCCO1)c1c(O)c2ccccc2[nH]c1=O (stereo not given),57*,-18,-3,-14,2
CCN(CC)c1cc2nc(C)n(Cc3ccccc3)c(=O)c2cc1NC(=O)C1CC1,nt,-9,-5,85*,-1
Cc1nc2ccccc2cc1C(=O)O,0,-19,-4,-23,0
CCC1C(=O)N=C(SCC(=O)Nc2ccc(S(N)(=O)=O)cc2)NC1=O (stereo not given),nt,nt,-4,6,0
CNC(=O)c1ccsc1NC(=O)c1ccc2c(c1)CCCC2,-7,-21,-5,76*,2
Cc1nn(-c2ccccc2)c(C)c1C(=O)OCC(=O)N1CC(=O)Nc2ccccc21,-12,-18,-7,93*,2
COc1ccc(-c2[nH]ncc2-c2cscn2)c(O)c1,nt,nt,-3,nt,3
SMILES,Yeast lifespan up,Yeast growth inh,Efa HMGR inh,Insulin prom inh,RAM inhibit
O=S(=O)(Cc1ccccc1)NCc1cccnc1,-18,45*,-2,-222,0
CC1CCN(CC(=O)Nc2cccc(C(=O)Nc3cccc(C(F)(F)F)c3)c2)CC1,0,3,-5,-24,0
Cc1cc(C(=O)COC(=O)c2ccc[nH]c2=O)c(C)n1-c1ccc(Br)cc1,-7,91*,-1,-39,0
CC1CCCC2(C1)NC(=S)c1c(sc3c1CCCC3)N2 (stereo not given),-15,86*,-7,-392,2
CC(=NCCN1CCN(C(C)=C2C(=O)c3ccccc3C2=O)CC1)C1=C(O)CC(C)(C)CC1=O,31*,-41,4,15,-1
Cc1ccc(OCCCCn2ccnc2)c(Cl)c1,-1,-28,0,73*,0
CCc1ccc(OCC(=O)O/N=C(\N)Cc2ccc([N+](=O)[O-])cc2)cc1,11,-44,1,33,7
COC(=O)c1c(O)c2ccccc2[nH]c1=O,41*,-24,-2,7,0
COc1ccc(C(=O)NC(=S)NCC2CCCO2)cc1 (stereo not given),-1,-24,-1,-15,-1
Cc1ccnc(SCC(=O)c2ccc(Br)cc2)c1C#N,-1,-32,-3,61*,1
CCOC(=O)c1cc(-c2ccccc2)sc1NC(=O)c1cc(OC)c(OC)c(OC)c1,-3,-6,-4,46,4
Cc1cc(C)c2c(n1)sc1c(N3CCOCC3)ncnc12,nt,nt,nt,-40,nt
CCOC(=O)c1c(NC(=O)CSC(=S)N2CCOCC2)sc(C)c1C,2,-13,3,4,7
COc1nccnc1NS(=O)(=O)c1ccc(NC(=S)NC(=O)/C=C/c2ccc(F)cc2)cc1,10,-50,-1,25,11*
O=C(/C=C/c1cccc([N+](=O)[O-])c1)NCCSc1ccccc1,-25,-10,-7,-16,-1
COc1ccc(C2c3c(-c4ccccc4O)n[nH]c3C(=O)N2CCc2ccc(OC)c(OC)c2)cc1 (stereo not given),-3,-57,-1,nt,11*
CN(CC(=O)Nc1ccc(N2CCOCC2)cc1)CC(=O)Nc1ccccc1C#N,-2,-30,5,nt,-1
O=S(=O)(NCc1cccnc1)c1ccccc1,2,-6,-3,27,1
CCCCC1C(=O)CC[C@H]2[C@@H]1CC(=O)[C@@H]2C/C=C\CCCC(=O)O (stereo not given in full),50*,-40,-2,52,1
Cc1ccc(-c2ccc(/C=C3\SC(N4CCOCC4)=NC3=O)o2)cc1,nt,nt,12*,-78,1
c1ccc(NCc2nc3ccccc3n2CCOc2ccccc2)cc1,41*,-23,-4,6,-1
Cc1ccc(S(=O)(=O)NCCSc2nnnn2-c2cc(C)ccc2C)cc1,-6,-46,5,-110,10*
O=S(=O)(c1cccs1)N1CN(Cc2cccs2)c2nc3ccccc3nc21,2,-29,0,0,8.6*
CCCCCn1c(=O)c(C(=O)OCC)c(O)c2ccccc21,22,10,-5,nt,9.0*
COCc1nnc(SCC(=O)Nc2cccc(Cl)c2C)n1-c1ccccc1,-2,-19,0,nt,0
CC1=C(C(=O)OCc2ccccc2)C(c2ccccc2)NC(=O)N1CCCCCC(=O)O (stereo not given),10,-50,4,19,10*
CCOC(=O)/C=C/COc1ccccc1[N+](=O)[O-],nt,nt,-4,nt,-1
CN1CCN(C(=S)NC(=O)c2ccc(C(C)(C)C)cc2)CC1,2,-6,0,67*,0

# Screening results deposited in PubChem BioAssay by several laboratories.
